GALR2 agonist = GALR2 (human) receptor agonism | GALR2-expressing cells, agonist activation read-out | activation, % (test concentration not listed) | AID 803 | O43603 | actives 0.48% (n = 140,000); in the data active = activation above about 5%, passing the limit was not always enough;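 also: 0% = vehicle buffer wells and 100% = reference agonist at full effect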
Target sequence (O43603 whole entry, looked up): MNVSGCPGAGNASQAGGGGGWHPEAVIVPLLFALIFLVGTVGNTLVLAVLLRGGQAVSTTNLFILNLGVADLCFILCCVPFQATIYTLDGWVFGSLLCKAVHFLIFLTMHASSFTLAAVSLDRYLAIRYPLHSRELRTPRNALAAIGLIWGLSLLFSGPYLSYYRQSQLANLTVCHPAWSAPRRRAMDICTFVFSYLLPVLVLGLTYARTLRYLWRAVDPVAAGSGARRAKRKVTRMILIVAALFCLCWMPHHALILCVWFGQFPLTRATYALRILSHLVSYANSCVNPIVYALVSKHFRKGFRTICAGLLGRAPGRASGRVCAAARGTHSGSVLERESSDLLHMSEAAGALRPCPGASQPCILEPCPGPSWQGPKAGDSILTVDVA
S1P2 blocker = S1P2 (human) receptor antagonism. O95136. cell-based S1P2 antagonist assay, inhibition at 5 uM. inhibition, % at 5 µM. actives 0.21% (n = 97,000). AID 736; in the data active = inhibition above about 45%;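 also: CRE beta-lactamase reporter cells expressing human S1P2 stimulated with S1P; 0% = agonist at EC80 alone and 100% = agonist plus reference antagonist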
GALR2 antag = GALR2 (human) receptor antagonism; O43603; GALR2-expressing cells, antagonist mode; inhibition, % at 4 µM; actives 0.39% (n = 140,000); in the data active = inhibition above about 27%;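 also: cells stimulated with galanin 1-16 at roughly its EC80; 0% = agonist challenge control and 100% = basal control without agonist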
EphB4 ephrin blk = blocks human EphB4 binding to ephrin-B2. P54760. EphB4 LBD / TNYL-RAW-Alexa532 peptide, fluorescence polarization. inhibition, % at 7 µM. actives 0.15% (n = 97,000);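 active = inhibition above the screen-wide mean inhibition plus 3 SD, cut at about 15% in these data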;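 also: 0% = DMSO wells and 100% = excess unlabeled TNYL-RAW peptide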
Rev-RRE block = disrupts HIV-1 Rev binding to RRE RNA; actives 0.79% (n = 97,000); AID 704; inhibition, % at 8 µM; Rev peptide-RRE RNA binding, FRET; P05866;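 active = inhibition above the screen-wide mean plus 3 SD, cut at about 35% in these data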;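 also: 0% = median DMSO wells and 100% = median Neomycin B control wells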
Target sequence (P05866 whole entry, looked up): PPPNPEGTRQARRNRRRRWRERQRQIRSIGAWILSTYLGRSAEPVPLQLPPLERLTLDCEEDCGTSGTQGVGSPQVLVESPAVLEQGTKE
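Material: labelled RRE RNA duplex and labelled Rev peptide / Buffer or medium: HEPES pH 7.5 salt buffer with EDTA / Compound dosing: single point, 8 µM final nominal compound concentration / Benchmarks: DMSO low control, neomycin B high control / Timing: 5 min preincubation and 15 min binding, 25 °C / Technique: FRET fluorescence readout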
S1P2 agonist = agonists of human S1P2 receptor; actives 0.46% (n = 97,000); S1P2-expressing cell line, agonist reporter read-out; AID 729; activation, % at 4.5 µM; in the data active = activation above about 16%;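 also: 0% = vehicle low control and 100% = maximal reference agonist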
Active calls of the source: *; . = no result shown; [ ] = another dose, or the depositor's remark. The list is not random: actives were taken first. Their share in the collection is about 1.8%.

SMILES | GALR2 agonist | S1P2 blocker | GALR2 antag | EphB4 ephrin blk | Rev-RRE block | S1P2 agonist
O=C(Nc1nc(-c2ccccc2)cs1)c1cccs1 | -3 | 10 | 10 | -12 | -3 | -9
O=C1Nc2ccccc2C12OCC(COc1ccc(Cl)cc1)O2 (centres undefined) | -2 | -28 | -6 | 6 | 11 | 0
CN(C)CCCNS(=O)(=O)c1ccc(N2CCC(c3ccc(Cl)cc3)=N2)cc1 | 132* | -214 | -2 | 9 | 6 | 202*
Cn1cnnc1Sc1ccc(C(=O)NCCC23CC4CC(CC(C4)C2)C3)cc1[N+](=O)[O-] | -1 | . | -7 | . | . | .
CCCCCCNc1cc2n(c(=O)n1)CCc1cc(OC)c(OC)cc1-2 | -1 | -48 | -10 | 9 | 17 | 30*
COc1cccc(CN2CCC(C(=O)N3CCN(c4ccccc4F)CC3)CC2)c1OC | -1 | . | -3 | . | . | .
CSc1nnc(C)c(/C=C/Nc2ccc(Cl)cc2)n1 | -1 | 20 | -8 | -2 | 42* | -9
O=C(C1=C[C@@H]2[C@H]3C(=O)N(c4ccc(Cl)cc4)C(=O)[C@H]3[C@@H](C(=O)c3ccc(Cl)cc3)N2C=C1)c1ccccc1 | 0 | . | -2 | . | . | .
CN1/C(=C\C(=O)C(F)F)C(C)(C)c2ccccc21 | 0 | 15 | 4 | 2 | 7 | -2
O=C(c1ccc(S(=O)(=O)c2cccc(Cl)c2)c([N+](=O)[O-])c1)N1CCN(Cc2ccccc2)CC1 | 0 | . | 2 | . | . | .
COc1ccc(C(=O)COc2ccc(NC(C)=O)cc2)cc1 | -2 | -2 | 4 | 3 | 9 | -4
CS(=O)(=O)NCc1nnc(SCC(=O)NC2CCCCC2)n1-c1ccc(F)cc1 | -1 | 11 | -6 | 7 | 4 | 103*
Cc1sc2ncnc(NCC(C)(C)N3CCOCC3)c2c1C | 0 | 64* | 26 | -1 | 8 | -6
COc1ccc(CCn2c(C)cc(C(=O)CSc3nnc(N)s3)c2C)cc1 | -1 | -14 | 2 | 16* | -2 | -5
Oc1oc(-c2ccccc2)nc1C=NCc1ccccc1 | -1 | -6 | -5 | -4 | 8 | -3
O=C(COC(=O)/C=C/c1ccc(F)cc1)Nc1ccccc1-c1ccccc1 | -2 | . | -5 | . | . | .
COc1ccc(N=NC2=C(O)CC(C)(C)CC2=O)cc1 | 0 | -6 | 2 | -3 | 11 | -3
O=c1oc(/C=C/c2ccccc2)nc2sc3c(c12)CCC3 | 0 | -12 | -17 | -3 | 38* | -1
O=C1CCCN1CCCNc1ncnc2c1[nH]c1ccc(Cl)cc12 | -1 | 11 | -18 | 2 | 12 | 17*
O=c1oc2c(CN3CCOCC3)c(O)ccc2c2ccccc12 | -1 | -7 | 0 | 0 | 2 | -6
COc1ccc(C(=O)/C=C/Nc2ccc(S(=O)(=O)Nc3onc(C)c3C)cc2)cc1 | -1 | . | 9 | . | . | .
CCOC(=O)CCSc1nc(C)cc(C(F)(F)F)c1C#N | -2 | -1 | 4 | 5 | 80* | -4
C=CCN1C(=O)C2(NNc3ccccc3O2)c2ccccc21 (centres undefined) | -1 | -22 | -1 | -2 | 69* | -4
CC1(C)CC(=O)c2c(O)c(-c3ccccc3)c(=O)n(-c3ccccc3)c2C1 | 1 | . | -6 | . | . | .
N#CC1=C(N)SC(N)=C(C#N)C1c1ccc(C(F)(F)F)cc1 | 0 | 8 | 8 | -3 | 42* | -3
SMILES | GALR2 agonist | S1P2 blocker | GALR2 antag | EphB4 ephrin blk | Rev-RRE block | S1P2 agonist
CCN1C(=O)CS/C1=C(\C#N)S(=O)(=O)c1ccccc1 | -2 | 16 | 0 | -10 | 37* | -3
CCCCC(=O)Nc1ccc(C(=O)Nc2ccc(S(=O)(=O)Nc3ccc(C)cc3)cc2)cc1 | 1 | . | 8 | . | . | .
CCOC(=O)c1c(C)n(C)c2ccc(OCC(O)Cn3nc(C)cc3C)cc12 (centres undefined) | 0 | -16 | -7 | 4 | 9 | 58*
CN(c1ccccc1)c1nc(N)c(C#N)c(CC#N)c1C#N | 0 | . | -25 | . | . | .
CN(C)C(/C=C/Nc1ccc(F)cc1)=C(C#N)C#N | -1 | 6 | -8 | 0 | 4 | -5
COc1ccc(C(c2c[nH]c3ccccc23)c2c[nH]c3ccccc23)cc1O | -1 | 5 | -6 | -3 | 6 | 89*
COc1ccc([N+](=O)[O-])cc1N(CC(=O)NCCC1=CCCCC1)S(C)(=O)=O | -1 | . | 5 | . | . | .
Clc1ccc2[nH]c3c(NCCCN4CCOCC4)ncnc3c2c1 | -3 | -19 | 13 | -1 | 10 | 4
O=C1NC(=S)N(c2cccc(Cl)c2)C12CCCCC2 | 0 | . | 0 | . | . | .
